Experimental data published in ChEMBL document CHEMBL1153412, “Synthesis and anti-hepatitis B virus activities of Matijing-Su derivatives” (Bioorg Med Chem, 2009).
Calls of active or inactive are those of the source. The rule behind the calls is not given here. Square brackets hold non-standard residues; d marks the D form. Peptide text beside a SMILES is read from it. * marks the point of attachment. Phe(4-NO2) = N[C@@H](Cc1ccc([N+](=O)[O-])cc1)C(=O)O; Phe(4-NH2) = Nc1ccc(C[C@H](N)C(=O)O)cc1; Propionyl = CCC(=O)*; Bz = O=C(c1ccccc1)*

How the values were obtained:
Hepatitis B virus [1] = assay: Antiviral activity against HBV in human HepG2(2.2.15) cells assessed as inhibition of HBsAg production after 9 days by enzyme immunoassay; assay type: functional, organism-based
Procedure, shortened: (§1)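 2.2.15 cells seeded at 1.0 × 10⁵ cells/mL in MEM with 10% FBS for 24 h. After attachment, exposed to 50, 25 or 12.25 µg/mL in fresh DMEM, 4 wells per concentration, for 9 d, with medium changed every 3 d. Supernatant HBsAg and HBeAg measured by semiquantitative EIA kits on days 6 and 9. Untreated cells as control. Run twice.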

Hepatitis B virus [2] = assay: Antiviral activity against HBV in human HepG2(2.2.15) cells assessed as inhibition of HBeAg production after 9 days by enzyme immunoassay; assay type: functional, organism-based; procedure, shortened: as §1
[3] = Cytotoxicity against human HepG2(2.2.15) cells treated for 9 days measured after 24 hrs of last treatment by neutral red uptake assay; assay type: cell-based; conditions: read-out: TC50
Procedure, shortened: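 Confluent 2.2.15 cells treated as for the antiviral assay, 0.2 mL medium per well, with untreated control wells on each plate. Neutral red dye uptake read as absorbance at 510 nm relative to untreated cells, 24 h after day 9 of treatment.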

Hepatitis B virus [4] = assay: Antiviral activity against HBV in human HepG2(2.2.15) cells assessed as inhibition of viral genome replication after 9 days by Southern blot hybridization; assay type: functional, organism-based; conditions: HepG2 2.2.15, 216 h
Procedure, shortened: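 Confluent 2.2.15 cultures in RPMI 1640 with 2% FBS received daily doses, with medium and drug renewed each day. Intracellular HBV DNA quantified by Southern blot hybridization. IC50 calculated by […].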

[5] = Selectivity index, ratio of TC50 for human HepG2(2.2.15) cells to IC50 for HBV

| Structure (SMILES) | Activity (Hepatitis B virus [1]) | Activity (Hepatitis B virus [2]) | CC50 at 216 h [3] | IC50 (Hepatitis B virus [4]) | Selectivity Index [5] |
| --- | --- | --- | --- | --- | --- |
| O=C(N[C@@H](Cc1ccccc1)C(=O)N[C@H](CO)Cc1ccc([N+](=O)[O-])cc1)c1ccccc1 | inactive | inactive | 117 µM | – | – |
| O=C(N[C@@H](Cc1ccccc1)C(=O)N[C@@H](Cc1ccc(O)cc1)C(=O)O)c1ccccc1 (Bz-Phe-Tyr-OH) | inactive | inactive | – | – | – |
| O=C(N[C@@H](Cc1ccccc1)C(=O)N[C@H](CO)Cc1ccccc1)c1ccccc1 | inactive | inactive | 574 µM | – | – |
| O=C(N[C@@H](Cc1ccccc1)C(=O)N[C@H](CO)Cc1ccccc1)c1ccc(Cl)cc1 | inactive | inactive | 65.8 µM | 2.33 µM | 28.29 |
| Cc1ccc(C(=O)N[C@@H](Cc2ccccc2)C(=O)N[C@H](CO)Cc2ccccc2)cc1 | inactive | inactive | 1860 µM | – | – |
| O=C(N[C@@H](Cc1ccc([N+](=O)[O-])cc1)C(=O)N[C@H](CO)Cc1ccccc1)c1ccccc1 | inactive | inactive | 119 µM | – | – |
| CC(=O)Nc1ccc(C[C@@H](CO)NC(=O)[C@H](Cc2ccccc2)NC(=O)c2ccccc2)cc1 | inactive | inactive | 164 µM | – | – |
| O=C(N[C@@H](Cc1ccccc1)C(=O)N[C@H](CO)Cc1ccccc1)c1ccccc1Cl | inactive | inactive | 382 µM | – | – |
| O=C(N[C@@H](Cc1ccccc1)C(=O)N[C@@H](Cc1ccccc1)C(=O)O)c1ccccc1 (Bz-Phe-Phe-OH) | inactive | inactive | 313 µM | 25.4 µM | 12.36 |
| CC(=O)Nc1ccc(C[C@H](NC(=O)[C@H](Cc2ccccc2)NC(=O)c2ccccc2)C(=O)O)cc1 (Bz-Phe-[Phe(4-NH2)](Ac)-OH) | inactive | inactive | – | – | – |
| Cc1cccc(C(=O)N[C@@H](Cc2ccccc2)C(=O)N[C@H](CO)Cc2ccccc2)c1 | inactive | inactive | 185 µM | 60.5 µM | 3.06 |
| Nc1ccn([C@@H]2CS[C@H](CO)O2)c(=O)n1 [LAMIVUDINE] | – | – | 3430 µM | 82.4 µM | 41.59 |
| CCC(=O)Nc1ccc(C[C@H](NC(=O)[C@H](Cc2ccccc2)NC(=O)c2ccccc2)C(=O)O)cc1 (Bz-Phe-[Phe(4-NH2)](Propionyl)-OH) | inactive | inactive | 1150 µM | – | – |
| O=C(N[C@@H](Cc1ccc([N+](=O)[O-])cc1)C(=O)N[C@@H](Cc1ccccc1)C(=O)O)c1ccccc1 (Bz-[Phe(4-NO2)]-Phe-OH) | inactive | inactive | 841 µM | 54.2 µM | 15.52 |
| CC(=O)Nc1ccc(C[C@H](NC(=O)c2ccccc2)C(=O)N[C@H](CO)Cc2ccccc2)cc1 | inactive | inactive | 93.8 µM | 3.94 µM | 23.82 |
